Laboratory results published in PubChem BioAssay AID449763 (Sanford-Burnham Center for Chemical Genomics, 2010).
Screen size: about 330,000 compounds; about 1,100 (0.33%) were called active.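 Rule for the calls: active = at 10 µM dose, activation of 40% or more, normalized to positive control; inactive = the rest.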 The list comes from a sample in which actives are over-represented; it also holds similar structures and randomly drawn compounds.

Experiment: PERK-eIF2a-CHOP pathway stimulators – cell-based, CHO-CHOP luciferase reporter, luminescence, uHTS, primary screen (AID 449763);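 note: 100% = tunicamycin at 10 µg/mL and 0% = DMSO alone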
Settings: UPR activation, at 10 µM, hits give high values, percent of tunicamycin response over DMSO baseline
Method in brief: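 Assay system: CHO-CHOP cells, stable luciferase reporter of PERK-eIF2a-CHOP signalling / Buffer or medium: F12 plus 10% serum / Compound dosing: one dose, 10 µM in 0.5% DMSO / Times: 6 h compound treatment, 37 °C / Technique: luciferase luminescence / Read-out: % reporter activation, DMSO baseline versus tunicamycin full activation / Benchmarks: tunicamycin and DMSO controls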

activation, inactive:
O=C(/C=C/c1cccs1)c1cc(Cl)ccc1OC(=O)N1CCOCC1 2.72%
CCOc1ccccc1C1CC(c2cccc(NS(C)(=O)=O)c2)=NN1C(=O)c1ccccc1 (centres undefined) 1.22%
COc1ccc(C(=O)NCC2CCCN2S(=O)(=O)c2cccs2)cc1OC (centres undefined) 11.9%
O=C(CSCc1ccccc1)Nc1ccccc1 2.11%
COc1ccc(CCNC(=O)CCc2ccccc2O)cc1OC -0.118%
CCn1c(SCC(=O)Nc2cc(C)ccc2C)nnc1-c1cnccn1 -1.53%
N#CCN(C(=O)COC(=O)C1CC2CCCC(C1)C2=O)c1ccccc1 (centres undefined) -1.48%
O=C(NCCCO)/C(=C\C=C\c1ccccc1)NC(=O)c1ccccc1Cl 0.299%
Cc1ccc2oc(=O)c3cnn(CC(=O)N(Cc4ccco4)C4CCCCC4)c3c2c1 0.347%
COc1ccccc1N1CCN(CC(=O)NCCc2ccc(S(N)(=O)=O)cc2)CC1 -1.28%
CCOc1ccc(NC(=O)c2nc(SCC)ncc2Cl)cc1 0.746%
Cc1cccc(NC(=O)C2CC(=O)OC23CCCC3)c1 (centres undefined) 0.24%
CC(C)CNc1ncnc2c1cnn2Cc1ccc(Cl)cc1 2.5%
CCOC(=O)CCNC(=O)N1CCCC(C(=O)c2ccccc2SC)C1 (centres undefined) 1.02%
C=CCNc1cnn(-c2ccc(C)cc2)c(=O)c1Cl 0.179%
COc1ccc(C(=O)N2CCC(C(=O)Nc3ccc(C)cc3)CC2)cc1 -0.572%
CCc1noc(C)c1C(=O)N1CCCSC1=Nc1ccccc1OC 2.57%
COc1ccc(S(=O)(=O)NC(C)C(=O)N2CCCCCC2)cc1 (centres undefined) -2.32%
Cc1ccsc1C(=O)OCC(=O)c1cc(C)n(CC2CCCO2)c1C (centres undefined) -8.43%
O=C(CSc1ccccc1)Nc1ccc(C(=O)Nc2cccc(O)c2)cc1 2.1%
O=C(CCC(=O)n1ncc2ccccc21)NCc1ccccc1Cl -0.158%
O=C(N/N=C/c1cc2c(cc1Br)OCO2)C1COc2ccccc2O1 (centres undefined) 8.62%
Cn1cc(CN2CCCC(CO)C2)c(-c2ccc(Oc3ccccc3)cc2)n1 (centres undefined) -1.18%
COc1ccc(CN2C(=O)CN=C2Nc2ccc(C)cc2C)cc1 1.91%
O=C(O)c1ccc(N/N=C/c2ccc3ncccc3c2)cc1 -10.5%
Cc1cccc(C(=O)N2CCCC(Nc3ccc(C(C)C)cc3)C2)n1 (centres undefined) 0.069%
Cn1cc(CN2CCC(C(O)CCc3ccccc3)CC2)c(-c2ccccc2F)n1 (centres undefined) -1.46%
Cc1c(NC(=O)CSc2nnc(-c3cccnc3)n2N)c(=O)n(-c2ccccc2)n1C 0.658%
O=C(COC(=O)CN1C(=O)C2CCCCC2C1=O)Nc1ccc(F)c(F)c1F (centres undefined) 1.69%
COCCSc1nnc(NC(=O)CCS(=O)(=O)Cc2ccccc2)s1 -0.572%
COc1ccc(C2=NOC(Cn3nc(C(=O)NCc4ccc5c(c4)OCO5)cc3-c3ccccc3)C2)cc1 (centres undefined) 0.69%
COc1ccc(NC(=O)C(CC(C)C)NC(=O)C2CCC(C)CC2)cc1 (centres undefined) 0.903%
O=S(=O)(NCCc1ccc(F)cc1)c1cccc2cccnc12 0.907%
COc1ccccc1-n1c(SCC(=O)O)nc2sc3c(c2c1=O)CCC3 1.38%
Cc1ccc(OCc2nnc(SC3CCc4ccccc4C3=O)n2C)cc1 (centres undefined) 0.0439%
Cc1cccc(OCc2nnc(SCc3nc4cc(C(F)(F)F)ccc4c(=O)[nH]3)o2)c1 1.49%
O=C(O)C1C2C=CC(C2)C1C(=O)NCc1ccccc1 (centres undefined) -1.58%
CC1CN(C(=O)c2ccc([N+](=O)[O-])s2)CC(C)O1 (centres undefined) 1.2%
COc1cc(N=Cc2c(O)c3ccccc3oc2=O)c(OC)cc1Cl 3.5%
O=C1/C(=C/c2ccc(F)cc2)SC(=S)N1NS(=O)(=O)c1ccccc1 0.174%
Cc1cccc(C)c1NC(=O)CN(C)C(=O)CCC(=O)c1ccccc1 0.683%
O=C(CN1CCN(S(=O)(=O)c2cccc(Cl)c2)CC1)N1CCCCC1 -0.576%
CCOc1ccc(Br)cc1CSC(=N)N 0.704%
COC(=O)c1sccc1NN1C(=O)c2ccccc2C1=O -0.357%
CC(C)CCNC(=O)Cn1c(=O)oc2cc(S(=O)(=O)N3CC(C)CC(C)C3)ccc21 (centres undefined) 0.0919%
COc1cc(C(=O)N/C(=C\c2cn(C)c3ccccc23)C(=O)N2CCOCC2)cc(OC)c1OC -0.204%

activation, active:
Nc1ccccc1SC(C[N+](=O)[O-])c1ccccc1 (centres undefined) 181%
COc1ccccc1/C=N\Nc1cc(C)nc(-n2nc(C)cc2C)n1 80.6%
Cc1cc(C)nc(S/C=C/C(=O)c2ccccc2)n1 64.1%
CC1CC2=C(CC1/C=N/NC(N)=S)C(C)(C)CCC2 (centres undefined) 67.6%
Cc1cccc(Nc2nc3c(S(=O)(=O)c4ccccc4)nnn3c3ccccc23)c1C 145%
Oc1c(CN2CCN(c3ccc(F)cc3)CC2)cc(Cl)c2cccnc12 415%
COc1ccc(C(=O)NCC(=O)N/N=C/c2ccc([N+](=O)[O-])o2)cc1OC 113%
Cc1cccc(CS(=O)(=O)c2ncc(Cl)c(C(=O)Nc3ccc(F)cc3)n2)c1 278%
Cc1cccc(C)c1NC(=O)C(Cl)C(=O)c1ccccc1 (centres undefined) 52.9%
COc1cc(NC(=O)c2cncc(-c3ccc(C#N)cc3)c2)cc(C(=O)Nc2cccc(C(F)(F)F)c2)c1 73.6%
CCCOC1CCCN(Cc2cn(C)nc2-c2ccccc2F)C1 (centres undefined) 44.6%
COc1ccc(C(C[N+](=O)[O-])n2nc(C)cc2C)cc1 (centres undefined) 59.5%
O=C1C=CC(=O)N1c1ccc(N2CCCCC2)cc1 44.6%
